Results gathered from unrelated publications.
Lines come from different studies, so protocols differ.
Target: Alpha-glucosidase MAL12 (MAL12, Saccharomyces cerevisiae S288c, UniProt P53341)
Observed: enzyme activity
Action: inhibitor

C[C@H]1CN(C(=O)Nc2ccc(C(F)(F)F)cc2)CCN1c1ccnc(Nc2ccccc2O)n1  IC50 (absorbance; pH 6.9): 5.13 µM
COc1ccc(-c2c(N)c(-c3ccc(C)cc3)nc3ncnn23)cc1  IC50 (absorbance): 89.3 µM
CC(=O)C1=C(C)n2c(=O)c3ccccc3c(=O)n2C1c1cn(-c2ccccc2)nc1-c1ccc(Cl)cc1 (stereo not shown)  IC50 (absorbance): 359 µM
C[C@H]1CN(C(=O)Nc2ccc(C(F)(F)F)cc2)CCN1c1ccnc(Nc2ccc(C(F)(F)F)cc2)n1  IC50 (absorbance; pH 6.9): 2.63 µM
CC1(C)CC(=O)C2=C(C1)n1c(=O)c3ccccc3c(=O)n1C2c1cn(-c2ccccc2)nc1-c1ccc([N+](=O)[O-])cc1 (stereo not shown)  IC50 (absorbance): 285 µM
Cc1ccc(-c2nc3ncnn3c(-c3ccc(Br)cc3)c2N)cc1  IC50 (absorbance): 68.7 µM
C[C@H]1CN(C(=O)Nc2ccc(Cl)c(Cl)c2)CCN1c1ccnc(Nc2ccc(Cl)cc2)n1  IC50 (absorbance; pH 6.9): 1.82 µM
Nc1c(-c2ccccc2)nc2ncnn2c1-c1ccccc1Cl  IC50 (absorbance): 125 µM
C[C@@H]1CN(C(=O)Nc2ccc(C(F)(F)F)cc2)CCN1c1ccnc(Nc2ccc(Cl)c(O)c2)n1  IC50 (absorbance; pH 6.9): 2.08 µM
CCCCCCCCCCCC(=O)OCC(C)(C)CC1=C(O)C(=O)c2ccccc2C1=O  IC50: 2.6 µM
CC1(C)CC(=O)C2=C(C1)n1c(=O)c3ccccc3c(=O)n1C2c1cn(-c2ccccc2)nc1-c1ccccc1 (stereo not shown)  IC50 (absorbance): 74.2 µM
Nc1c(-c2ccc(Cl)cc2)nc2ncnn2c1-c1cccs1  IC50 (absorbance): 82.4 µM
CC1(C)CC(=O)C2=C(C1)n1c(=O)c3ccccc3c(=O)n1C2c1cn(-c2ccccc2)nc1-c1ccc(Br)cc1 (stereo not shown)  IC50 (absorbance): 353 µM
CCCCCCCCCCCCCCCCCC(=O)OCC(C)(C)CC1=C(O)C(=O)c2ccccc2C1=O  IC50: 25.7 µM
Cc1ccc(-c2nn(-c3ccccc3)cc2C2C3=C(CC(C)(C)CC3=O)n3c(=O)c4ccccc4c(=O)n32)cc1 (stereo not shown)  IC50 (absorbance): 282 µM
COc1cc(/C=C/c2ccc(O)cc2)cc(OC)c1  IC50 (absorbance; pH 6.8): 1570 µM
